Tests used:
[1] = target: Sodium-dependent noradrenaline transporter (Homo sapiens, UniProt P23975); test: Inhibition of norepinephrine reuptake at NET expressed in MDCK cells; type: cell-based
[2] = target: Sodium-dependent dopamine transporter (Homo sapiens, UniProt Q01959); test: Inhibition of dopamine reuptake at DAT expressed in CHO-K1 cells; type: cell-based
[3] = target: Sodium-dependent serotonin transporter (Homo sapiens, UniProt P31645); test: Inhibition of serotonin reuptake at SERT expressed in HEK293 cells; type: cell-based
[4] = Half life in human liver microsomes at 3 uM by LC-MS/MS analysis; type: ADME, Microsome
Procedure, shortened: (§1)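 Human or mouse liver microsomes (0.5 mg/mL) incubated with 3 μM compound at 37 °C. Reaction started with NADPH and stopped with methanol containing internal standard. Loss of compound followed over 45 min by LC-MS/MS. Peak area ratio to internal standard plotted against time and the slope of the line taken.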

Cytochrome P450 2D6 = Cytochrome P450 2D6 (Homo sapiens, UniProt P10635); test: Inhibition of CYP2D6 in human liver microsomes by LC-MS/MS analysis; type: ADME, Microsome
Procedure, shortened: (§2)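 Human liver microsomes incubated with isoform-specific substrates and compound, typically 0.1–25 μM. Metabolite formation read by LC-MS/MS, […]. IC50 calculated from the decrease in metabolite formation relative to vehicle control.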

[5] = Half life in mouse liver microsomes at 3 uM by LC-MS/MS analysis; type: ADME, Microsome; procedure, shortened: as §1
Cytochrome P450 3A4 = Cytochrome P450 3A4 (Homo sapiens, UniProt P08684); test: Inhibition of CYP3A4 in human liver microsomes by LC-MS/MS analysis; type: ADME, Microsome; procedure, shortened: as §2
CYP1A = target: T1, CYP1A (Homo sapiens, UniProt P04798+P05177); test: Inhibition of CYP1A in human liver microsomes by LC-MS/MS analysis; type: ADME, Microsome; procedure, shortened: as §2
T1 sequence (P04798 whole entry): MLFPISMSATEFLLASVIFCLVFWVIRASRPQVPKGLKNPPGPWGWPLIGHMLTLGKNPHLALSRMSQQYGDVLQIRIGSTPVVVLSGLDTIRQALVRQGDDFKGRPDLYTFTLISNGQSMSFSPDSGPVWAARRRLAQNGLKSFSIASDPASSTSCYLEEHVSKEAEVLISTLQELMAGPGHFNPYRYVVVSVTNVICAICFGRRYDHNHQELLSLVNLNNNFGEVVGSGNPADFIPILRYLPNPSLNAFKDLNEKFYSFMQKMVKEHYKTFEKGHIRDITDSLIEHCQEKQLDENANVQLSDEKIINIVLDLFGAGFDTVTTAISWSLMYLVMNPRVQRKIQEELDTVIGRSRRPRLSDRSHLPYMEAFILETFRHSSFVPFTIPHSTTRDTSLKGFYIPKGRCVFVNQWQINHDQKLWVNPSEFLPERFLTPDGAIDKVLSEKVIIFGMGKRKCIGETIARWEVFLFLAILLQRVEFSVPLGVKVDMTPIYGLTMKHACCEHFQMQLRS
T1 sequence (P05177 whole entry): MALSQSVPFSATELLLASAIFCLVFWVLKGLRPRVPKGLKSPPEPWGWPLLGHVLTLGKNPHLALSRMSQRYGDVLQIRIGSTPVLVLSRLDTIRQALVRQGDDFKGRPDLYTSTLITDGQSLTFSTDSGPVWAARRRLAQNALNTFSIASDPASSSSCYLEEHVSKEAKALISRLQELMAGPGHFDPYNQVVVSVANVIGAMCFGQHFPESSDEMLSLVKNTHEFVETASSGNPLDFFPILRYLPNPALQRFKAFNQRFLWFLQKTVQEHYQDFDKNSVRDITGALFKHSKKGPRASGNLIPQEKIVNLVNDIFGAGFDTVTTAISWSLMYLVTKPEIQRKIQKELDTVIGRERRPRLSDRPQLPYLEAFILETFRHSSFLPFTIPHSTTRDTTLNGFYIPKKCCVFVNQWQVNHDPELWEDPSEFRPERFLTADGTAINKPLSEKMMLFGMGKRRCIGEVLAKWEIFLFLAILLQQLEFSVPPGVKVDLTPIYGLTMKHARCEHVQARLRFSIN

[6] = target: Voltage-gated inwardly rectifying potassium channel KCNH2 (Homo sapiens, UniProt Q12809); test: Inhibition of human ERG expressed in CHO cells by high throughput single cell planar patch clamp method; type: cell-based
Cytochrome P450 2C19 = Cytochrome P450 2C19 (Homo sapiens, UniProt P33261); test: Inhibition of CYP2C19 in human liver microsomes by LC-MS/MS analysis; type: ADME, Microsome; procedure, shortened: as §2
Cytochrome P450 2C9 = Cytochrome P450 2C9 (Homo sapiens, UniProt P11712); test: Inhibition of CYP2C9 in human liver microsomes by LC-MS/MS analysis; type: ADME, Microsome; procedure, shortened: as §2
Chain of Cytochrome P450 2C9 (P11712 whole entry): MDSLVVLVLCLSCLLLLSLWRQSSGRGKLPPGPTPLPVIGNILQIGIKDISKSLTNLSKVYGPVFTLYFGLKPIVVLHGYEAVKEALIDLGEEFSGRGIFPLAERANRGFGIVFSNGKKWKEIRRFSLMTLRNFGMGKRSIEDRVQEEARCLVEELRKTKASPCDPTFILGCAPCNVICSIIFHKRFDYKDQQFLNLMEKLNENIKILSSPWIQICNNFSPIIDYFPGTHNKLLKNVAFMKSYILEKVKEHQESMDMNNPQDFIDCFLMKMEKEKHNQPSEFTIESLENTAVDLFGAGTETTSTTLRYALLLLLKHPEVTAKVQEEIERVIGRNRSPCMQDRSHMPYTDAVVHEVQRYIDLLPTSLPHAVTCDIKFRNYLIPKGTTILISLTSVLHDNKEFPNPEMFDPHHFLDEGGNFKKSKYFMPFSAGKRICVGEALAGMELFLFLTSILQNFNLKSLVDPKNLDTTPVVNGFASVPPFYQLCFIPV

Chain of Cytochrome P450 2D6 (P10635 whole entry, canonical isoform): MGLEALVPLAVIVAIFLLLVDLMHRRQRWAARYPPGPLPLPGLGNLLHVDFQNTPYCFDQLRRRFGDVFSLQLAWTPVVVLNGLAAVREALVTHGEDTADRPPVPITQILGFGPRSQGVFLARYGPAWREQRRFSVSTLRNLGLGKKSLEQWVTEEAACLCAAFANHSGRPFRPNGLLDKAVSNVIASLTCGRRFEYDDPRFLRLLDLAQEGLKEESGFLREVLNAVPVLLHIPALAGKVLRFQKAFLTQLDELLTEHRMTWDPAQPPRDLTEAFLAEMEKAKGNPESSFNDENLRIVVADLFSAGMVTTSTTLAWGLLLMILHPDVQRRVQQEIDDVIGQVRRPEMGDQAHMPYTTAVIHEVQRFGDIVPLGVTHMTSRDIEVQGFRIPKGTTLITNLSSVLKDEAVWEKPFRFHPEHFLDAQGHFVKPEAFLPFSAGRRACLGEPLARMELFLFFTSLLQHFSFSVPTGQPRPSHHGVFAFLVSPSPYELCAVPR
Chain of Cytochrome P450 3A4 (P08684 whole entry): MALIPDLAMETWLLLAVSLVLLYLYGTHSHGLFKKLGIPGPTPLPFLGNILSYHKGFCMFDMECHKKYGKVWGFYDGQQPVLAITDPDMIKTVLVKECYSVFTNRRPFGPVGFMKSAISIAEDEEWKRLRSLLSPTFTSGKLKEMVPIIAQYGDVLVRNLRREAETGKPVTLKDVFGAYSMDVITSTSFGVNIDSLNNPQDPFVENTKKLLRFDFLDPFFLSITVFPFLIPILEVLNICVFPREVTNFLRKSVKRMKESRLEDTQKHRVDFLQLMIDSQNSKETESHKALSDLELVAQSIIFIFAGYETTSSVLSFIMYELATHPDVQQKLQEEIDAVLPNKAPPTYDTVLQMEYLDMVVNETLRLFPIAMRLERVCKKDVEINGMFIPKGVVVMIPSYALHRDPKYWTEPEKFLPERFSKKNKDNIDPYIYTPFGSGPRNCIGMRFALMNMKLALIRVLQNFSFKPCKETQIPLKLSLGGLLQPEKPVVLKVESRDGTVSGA
Chain of Sodium-dependent noradrenaline transporter (P23975 whole entry): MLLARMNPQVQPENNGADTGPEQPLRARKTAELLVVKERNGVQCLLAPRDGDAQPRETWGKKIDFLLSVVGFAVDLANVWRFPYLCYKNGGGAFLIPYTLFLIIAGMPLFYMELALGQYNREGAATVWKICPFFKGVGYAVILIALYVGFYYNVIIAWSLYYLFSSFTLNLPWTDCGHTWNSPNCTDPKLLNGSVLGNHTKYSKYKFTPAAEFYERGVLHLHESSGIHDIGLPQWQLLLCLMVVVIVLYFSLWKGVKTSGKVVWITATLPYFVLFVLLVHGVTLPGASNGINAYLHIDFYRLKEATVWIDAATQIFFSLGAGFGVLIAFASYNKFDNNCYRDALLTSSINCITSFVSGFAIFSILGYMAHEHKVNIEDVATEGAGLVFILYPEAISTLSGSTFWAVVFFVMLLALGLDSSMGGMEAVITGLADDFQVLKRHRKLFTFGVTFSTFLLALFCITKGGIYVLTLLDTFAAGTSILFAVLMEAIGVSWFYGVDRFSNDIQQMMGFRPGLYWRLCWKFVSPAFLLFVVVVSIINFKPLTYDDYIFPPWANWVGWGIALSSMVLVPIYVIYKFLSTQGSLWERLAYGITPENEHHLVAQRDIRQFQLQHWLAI
Chain of Sodium-dependent dopamine transporter (Q01959 whole entry): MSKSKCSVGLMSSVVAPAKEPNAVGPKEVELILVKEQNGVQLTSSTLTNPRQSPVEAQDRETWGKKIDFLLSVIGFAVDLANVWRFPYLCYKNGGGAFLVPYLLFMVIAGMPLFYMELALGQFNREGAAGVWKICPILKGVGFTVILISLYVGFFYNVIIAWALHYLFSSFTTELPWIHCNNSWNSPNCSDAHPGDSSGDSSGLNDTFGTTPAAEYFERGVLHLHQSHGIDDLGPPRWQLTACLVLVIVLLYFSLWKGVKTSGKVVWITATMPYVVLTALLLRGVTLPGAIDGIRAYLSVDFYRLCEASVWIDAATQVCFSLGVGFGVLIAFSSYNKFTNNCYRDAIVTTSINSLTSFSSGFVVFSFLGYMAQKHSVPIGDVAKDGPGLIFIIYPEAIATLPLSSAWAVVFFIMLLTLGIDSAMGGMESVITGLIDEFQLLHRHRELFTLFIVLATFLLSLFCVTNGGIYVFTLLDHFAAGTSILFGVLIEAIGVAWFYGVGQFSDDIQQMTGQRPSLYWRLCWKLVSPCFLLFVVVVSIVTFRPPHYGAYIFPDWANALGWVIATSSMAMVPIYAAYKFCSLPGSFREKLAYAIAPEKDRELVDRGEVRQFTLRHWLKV
Chain of Cytochrome P450 2C19 (P33261 whole entry): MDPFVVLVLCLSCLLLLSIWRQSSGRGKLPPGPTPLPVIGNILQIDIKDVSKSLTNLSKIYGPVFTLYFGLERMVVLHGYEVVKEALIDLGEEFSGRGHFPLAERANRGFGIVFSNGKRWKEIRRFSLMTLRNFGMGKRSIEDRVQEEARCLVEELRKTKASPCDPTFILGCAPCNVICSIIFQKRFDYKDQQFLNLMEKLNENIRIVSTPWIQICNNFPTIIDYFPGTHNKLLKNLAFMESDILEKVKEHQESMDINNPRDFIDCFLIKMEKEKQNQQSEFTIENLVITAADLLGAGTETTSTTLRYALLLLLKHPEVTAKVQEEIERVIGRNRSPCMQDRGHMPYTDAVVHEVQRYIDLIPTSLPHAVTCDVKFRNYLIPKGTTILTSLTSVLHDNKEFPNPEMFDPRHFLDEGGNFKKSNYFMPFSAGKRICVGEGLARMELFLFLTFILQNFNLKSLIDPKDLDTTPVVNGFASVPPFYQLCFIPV
Chain of Sodium-dependent serotonin transporter (P31645 whole entry): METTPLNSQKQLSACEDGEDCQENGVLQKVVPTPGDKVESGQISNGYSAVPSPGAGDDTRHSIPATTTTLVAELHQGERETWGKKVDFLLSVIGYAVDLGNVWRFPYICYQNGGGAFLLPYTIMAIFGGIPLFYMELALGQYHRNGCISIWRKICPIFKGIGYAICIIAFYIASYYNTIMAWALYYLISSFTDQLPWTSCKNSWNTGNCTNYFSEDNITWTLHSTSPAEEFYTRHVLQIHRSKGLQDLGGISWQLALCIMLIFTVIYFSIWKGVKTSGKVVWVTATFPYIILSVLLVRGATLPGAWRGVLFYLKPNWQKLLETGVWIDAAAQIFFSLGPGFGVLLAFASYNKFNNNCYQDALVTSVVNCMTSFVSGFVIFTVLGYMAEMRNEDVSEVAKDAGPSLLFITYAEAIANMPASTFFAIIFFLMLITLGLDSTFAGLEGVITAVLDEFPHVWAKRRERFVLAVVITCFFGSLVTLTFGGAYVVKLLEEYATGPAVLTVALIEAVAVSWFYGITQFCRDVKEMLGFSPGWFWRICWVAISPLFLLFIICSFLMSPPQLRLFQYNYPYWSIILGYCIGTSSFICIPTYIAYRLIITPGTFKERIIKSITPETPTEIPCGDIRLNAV
Chain of Voltage-gated inwardly rectifying potassium channel KCNH2 (Q12809 whole entry): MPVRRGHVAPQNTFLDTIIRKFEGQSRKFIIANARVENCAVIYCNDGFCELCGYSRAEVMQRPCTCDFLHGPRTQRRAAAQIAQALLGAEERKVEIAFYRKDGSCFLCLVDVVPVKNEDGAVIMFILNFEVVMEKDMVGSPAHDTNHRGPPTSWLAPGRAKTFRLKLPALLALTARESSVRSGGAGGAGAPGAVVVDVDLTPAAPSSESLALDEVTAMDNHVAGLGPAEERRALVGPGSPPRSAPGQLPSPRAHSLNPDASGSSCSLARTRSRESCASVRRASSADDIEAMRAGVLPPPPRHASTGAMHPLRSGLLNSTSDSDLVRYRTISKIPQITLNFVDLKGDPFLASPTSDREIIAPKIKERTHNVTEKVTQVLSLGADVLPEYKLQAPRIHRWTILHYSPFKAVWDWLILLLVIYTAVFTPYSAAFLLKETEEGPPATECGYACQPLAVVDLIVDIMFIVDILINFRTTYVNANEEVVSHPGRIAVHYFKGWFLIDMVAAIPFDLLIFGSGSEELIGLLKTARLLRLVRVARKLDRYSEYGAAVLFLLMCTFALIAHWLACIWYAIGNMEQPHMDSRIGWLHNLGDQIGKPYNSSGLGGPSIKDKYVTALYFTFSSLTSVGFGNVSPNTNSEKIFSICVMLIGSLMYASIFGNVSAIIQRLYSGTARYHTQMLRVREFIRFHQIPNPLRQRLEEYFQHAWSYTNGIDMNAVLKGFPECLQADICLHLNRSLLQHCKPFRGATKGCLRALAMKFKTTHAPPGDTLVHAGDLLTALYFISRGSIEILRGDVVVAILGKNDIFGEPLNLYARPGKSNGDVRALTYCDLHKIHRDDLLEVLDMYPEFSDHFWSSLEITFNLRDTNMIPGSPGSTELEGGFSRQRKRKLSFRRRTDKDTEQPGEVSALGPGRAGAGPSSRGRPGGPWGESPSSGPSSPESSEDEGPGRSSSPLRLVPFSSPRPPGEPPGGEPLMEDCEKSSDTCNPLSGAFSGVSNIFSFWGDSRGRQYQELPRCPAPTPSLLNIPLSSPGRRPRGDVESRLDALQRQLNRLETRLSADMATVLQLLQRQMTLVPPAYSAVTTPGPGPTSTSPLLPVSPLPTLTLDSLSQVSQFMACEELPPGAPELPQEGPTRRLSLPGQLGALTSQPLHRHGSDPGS

Compound | IC50 [1] | IC50 [2] | IC50 [3] | half-life at 3 µM [4] | IC50 (Cytochrome P450 2D6) | half-life at 3 µM [5] | IC50 (Cytochrome P450 3A4) | IC50 (CYP1A) | IC50 [6] | IC50 (Cytochrome P450 2C19) | IC50 (Cytochrome P450 2C9)
CN1C[C@@H]2CCCC[C@]2(c2ccc(F)c(F)c2)C1 (racemic) | 2.34 µM | 0.417 µM | 1.23 µM | – | – | – | – | – | – | – | –
CN1C[C@H]2CCCC[C@@]2(c2cccc3ccccc23)C1 | 0.204 µM | 2.45 µM | 0.0331 µM | – | – | – | – | – | – | – | –
COc1ccc([C@]23CCCC[C@H]2CN(C)C3)cc1OC (racemic) | 5.89 µM | 9.77 µM | 0.0347 µM | – | – | – | – | – | – | – | –
COc1ccc([C@]23CCC[C@H]2CN(C)C3)cc1 (racemic) | > 10 µM | > 10 µM | 0.00447 µM | – | – | – | – | – | – | – | –
CN1C[C@@H]2CCC[C@]2(c2cc(Cl)cc(Cl)c2)C1 (racemic) | 4.27 µM | 9.77 µM | 0.331 µM | – | – | – | – | – | – | – | –
CN1C[C@H]2CCCC[C@@]2(Cc2ccc(Cl)c(Cl)c2)C1 (stereo in doubt) | 3.8 µM | 0.479 µM | 0.0055 µM | 121 min | < 0.05 µM | 25 min | – | – | – | – | –
CN1C[C@@H]2CCCC[C@]2(c2ccc3ccccc3c2)C1 | 0.724 µM | 0.309 µM | 0.00692 µM | 46 min | 0.56 µM | 18 min | – | – | – | – | –
CN1C[C@@H]2CCCC[C@]2(c2ccccc2)C1 (racemic) | 0.562 µM | 1.58 µM | 0.724 µM | – | – | – | – | – | – | – | –
Clc1ccc(C[C@@]23CCCC[C@@H]2CNC3)cc1Cl | 2.95 µM | 0.158 µM | 0.049 µM | > 300 min | < 0.05 µM | > 300 min | – | – | – | – | –
CCN1C[C@H]2CCCC[C@@]2(c2ccc(Cl)c(Cl)c2)C1 | 0.0269 µM | 0.0251 µM | 0.0457 µM | 68 min | 0.25 µM | 52 min | > 5 µM | > 25 µM | 4.73 µM | 17.9 µM | > 5 µM
CN1C[C@H]2CCC[C@@]2(c2ccc3ccccc3c2)C1 | 0.191 µM | 0.0288 µM | 0.0145 µM | 19 min | 12.8 µM | 18 min | – | – | – | – | –
CN1C[C@@H]2CCC[C@]2(c2ccc3ccccc3c2)C1 | 0.209 µM | 0.182 µM | 0.00229 µM | 36 min | 2.61 µM | 18 min | – | – | – | – | –
CCN1C[C@@H]2CCCC[C@]2(c2ccc(Cl)c(Cl)c2)C1 (single isomer, unassigned) | 0.038 µM | 0.01 µM | 0.0692 µM | 55 min | 2.92 µM | 33 min | > 5 µM | 4.23 µM | 4.33 µM | > 25 µM | > 5 µM
CN1C[C@@H]2CCCC[C@]2(c2ccc(Cl)c(Cl)c2)C1 | 0.141 µM | 0.0141 µM | 0.107 µM | 62 min | 8 µM | 35 min | 5.28 µM | 3 µM | 2.32 µM | > 25 µM | > 25 µM
Clc1ccc([C@@]23CCCC[C@@H]2CNC3)cc1Cl | 0.204 µM | 0.0832 µM | 0.0912 µM | > 300 min | 7.93 µM | > 300 min | 12.8 µM | 6.14 µM | 3.64 µM | > 25 µM | > 25 µM
COc1ccc([C@]23CCCC[C@H]2CN(C)C3)cc1 (racemic) | 14.1 µM | 1 µM | 0.129 µM | – | – | – | – | – | – | – | –
Clc1ccc([C@]23CCC[C@H]2CNC3)cc1Cl (single isomer, unassigned) | 0.209 µM | 0.141 µM | 0.501 µM | 22 min | 2.47 µM | 56 min | 9.17 µM | 0.53 µM | 6.4 µM | 1.9 µM | 4.01 µM
